From ChEMBL document CHEMBL1772963, “Isolation and structure of homotemsirolimuses A, B, and C” (J Nat Prod, 2011)
pIC50: −log10 of the molar value.

Columns and labels:
[1] = biological target: Serine/threonine-protein kinase mTOR (Homo sapiens, UniProt P42345); assay: Inhibition of FKBP12-independent human recombinant mTOR expressed in HEK293 cells using His6-S6K1 as a substrate by DELFIA assay; type: cell-based
Summary of the method: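 Recombinant mTOR kinase activity measured with no FKBP12 present, with vehicle or a range of compound doses. IC50 derived by plotting percent inhibition relative to control.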

LNCaP = assay: Antiproliferative activity against human LNCAP cells after 3 days by MTS assay; type: functional, cell-based; conditions: 72 h
Summary of the method: (§1)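 Cells seeded in 96-well plates for 24 h, then treated with vehicle or a range of compound doses for 3 days. Viable cell density read by MTS assay. IC50 taken from plots of percent inhibition versus vehicle control.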

[2] = Antiproliferative activity against human MDA468 cells after 3 days by MTS assay; type: functional, cell-based; conditions: MDA-MB-468, 72 h; summary of the method: as §1

pIC50 [1]	pIC50 (LNCaP)	SMILES	pIC50 [2]
5.60	7.89	CC[C@@H]1/C=C/C=C/C=C(\C)[C@@H](OC)C[C@@H]2CC[C@@H](C)[C@@](O)(O2)C(=O)C(=O)N2CCCC[C@H]2C(=O)O[C@H]([C@H](C)C[C@@H]2CC[C@@H](OC(=O)C(C)(CO)CO)[C@H](OC)C2)CC(=O)[C@H](C)/C=C(\C)[C@@H](O)[C@@H](OC)C(=O)[C@H](C)C1 [HOMOTEMSIROLIMUS B]	8.30
5.75	9.30	CO[C@H]1C[C@@H]2CC[C@@H](C)[C@@](O)(O2)C(=O)C(=O)N2CCCC[C@H]2C(=O)O[C@H]([C@H](C)C[C@@H]2CC[C@@H](OC(=O)C(C)(CO)CO)[C@H](OC)C2)CC(=O)[C@H](C)/C=C(\C)[C@@H](O)[C@@H](OC)C(=O)[C@H](C)C[C@H](C)/C=C/C=C/C=C/1C [TEMSIROLIMUS]	8.10
5.74	8.60	CC[C@@H]1CC[C@H]2C[C@H](OC)/C(C)=C/C=C/C=C/[C@@H](C)C[C@@H](C)C(=O)[C@H](OC)[C@H](O)/C(C)=C/[C@@H](C)C(=O)C[C@@H]([C@H](C)C[C@@H]3CC[C@@H](OC(=O)C(C)(CO)CO)[C@H](OC)C3)OC(=O)[C@@H]3CCCCN3C(=O)C(=O)[C@]1(O)O2 [HOMOTEMSIROLIMUS A]	9.00
5.68	8.10	CC[C@@H]1/C=C(\C)[C@@H](O)[C@@H](OC)C(=O)[C@H](C)C[C@H](C)/C=C/C=C/C=C(\C)[C@@H](OC)C[C@@H]2CC[C@@H](C)[C@@](O)(O2)C(=O)C(=O)N2CCCC[C@H]2C(=O)O[C@H]([C@H](C)C[C@@H]2CC[C@@H](OC(=O)C(C)(CO)CO)[C@H](OC)C2)CC1=O [HOMOTEMSIROLIMUS C]	8.30
